Experimental data reported in paper PMC10339699 (Clinical and Translational Science, 2023).
Values after ≈ are worked out from the molar mass of the structure shown. Where two headings read alike, the source gives them in different places.

What was measured:
Safety and tolerability = type: in vivo, human
[1] = Part 1: plasma PK of [14C]‐rilzabrutinib after i.v. microtracer dose; type: in vivo; conditions: male, human, iv, 100 ug
gut flora = experiment: Gut flora metabolism in vitro; type: in vitro ADME; conditions: in vitro studies (unpublished data)
[2] = type: in vivo, human
pH‐dependent solubility = type: physicochemical
[3] = type: in vivo, human; remark: listed apart in the source
BTK = conditions: within 4 h of dosing, multiple dosing; cited from earlier work
[4] = Part 2: urinary excretion of unchanged rilzabrutinib; type: in vivo, human
[5] = Part 1: absolute oral bioavailability; type: in vivo; conditions: male, human, plasma, 400 mg
Outline: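 Healthy subjects (n = 8) fasted overnight 10 h, then took a 400 mg oral tablet with 240 mL water. At 120 min, ~100 μg [14C]-labelled microtracer (~1 μCi) was given as an ~2-min i.v. push. K2 EDTA plasma was analysed by acetonitrile precipitation and LC-MS/MS (0.100–100 ng/mL). Noncompartmental AUC used linear-up/log-down. F was the GLSM oral/i.v. ratio with 90% CI, from a model with formulation fixed and subject random.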

[6] = previous bioavailability study; ref PRN1008‐006, unpublished data; cited from earlier work
[7] = Part 1: plasma PK of rilzabrutinib after single oral 400 mg tablet; type: in vivo, human
[8] = Part 2: total radioactivity PK in plasma and whole blood; type: in vivo, human; conditions: part 2, plasma total radioactivity
[9] = bile collection subjects, through the last collection interval
[10] = non‐bile collection subjects, through the last collection interval
[11] = male, human, plasma, po, 400 mg
[12] = part 1, oral 400 mg tablet (test), mixed‐effect model
[13] = part 1, single oral 400 mg tablet, dose normalized, geometric mean (CV)

In the case of `CC(C)(/C=C(\C#N)C(=O)N1CCC[C@@H](n2nc(-c3ccc(Oc4ccccc4)cc3F)c3c(N)ncnc32)C1)N1CCN(C2COC2)CC1` [rilzabrutinib], the “Clinical laboratory evaluations, vital signs, 12‐lead electrocardiogram, physical examinations” value (Safety and tolerability; both parts of the study) is reported as “no clinically significant findings”, the Tolerability (Safety and tolerability; both parts of the study, healthy male subjects) is reported as “well‐tolerated” and the “Deaths, serious adverse events, or TEAEs leading to discontinuation” value (Safety and tolerability; either part of the study) is reported as “No deaths, serious adverse events, or treatment emergent adverse events (TEAEs) leading to discontinuation”. For the same compound, the “Severity of TEAEs” value (Safety and tolerability; entire study, except for one moderate TEAE (viral infection) not treatment related) was “mild”, the “Total number of TEAEs” value (Safety and tolerability; part 1) was “three” and the “Total number of TEAEs” value (Safety and tolerability; part 2) was 13. For the same compound, the “Subjects who reported TEAEs” value (Safety and tolerability; part 2, six of 10 subjects) was 60%, the Vd [1] was 149 L and the clearance [1] was 968 mL/min. The Gut flora metabolism (gut flora) was “high gut flora metabolism”, the half-life ([2]; male, human, plasma, po, 300 mg) was 2.45 h and the CL/F ([2]; part 2, single oral 300 mg solution, geometric mean (CV)) was 904 L/h. For the same compound, the solubility (pH‐dependent solubility) was 40 µg/mL (≈ 60.1 µM), the solubility (pH‐dependent solubility; aqueous buffer) was > 120000 µg/mL and the “Administered radioactivity recovered in the first 192 h postdose” value ([3]; bile collection subjects) was 87.1%. The “Administered radioactivity recovered in bile, average” value ([3]; bile collection subjects, 3-8 h postdose) was 6.29%, the “Administered radioactivity recovered in feces, average” value [3, 9] was 72.7% and the “Administered radioactivity recovered in urine, average” value [3, 9] was 5.42%. For the same compound, the “Administered radioactivity recovered within the first 168 h of dosing” value ([3]; non‐bile collection subjects) was 92.1%, the “Administered radioactivity recovered in feces, mean” value [3, 10] was 87.0% and the “Administered radioactivity recovered in urine, mean” value [3, 10] was 5.25%. For the same compound, the BTK occupancy (BTK) was “greater than 90%”, the CL renal ([4]; male, human, urine and plasma, po, 300 mg) was 4.05 mL/min and the “f eu (percentage of dose excreted in urine as unchanged drug)” value ([4]; unchanged rilzabrutinib in urine, 0–312 h, 300 mg oral, geometric mean (CV)) was 3.02%. The bioavailability [5] was < 5%, the “PK exposure after 300 mg oral solution and 400 mg tablet formulation” value [6] was “comparable” and the “Delay in T max for tablet formulation as compared to liquid formulation” value ([7]; 400 mg tablet (part 1) versus 300 mg solution (part 2)) was 1 h. It also gave an AUC(0-inf) [7, 11] of 336 ng·h/mL, an AUC(0-t) [7, 11] of 334 ng·h/mL and a Cmax [7, 11] of 108 ng/mL. For the same compound, the Tmax [7, 11] was 2.03 h, the “DN AUC0–inf, GLSM” value [7, 12] was 0.839 ng·h/mL/mg and the “DN AUC0–last, GLSM” value [7, 12] was 0.835 ng·h/mL/mg. The “DN AUC0–inf” value [7, 13] was 0.839 (62.2) [n = 8] h ng/mL/mg, the “DN AUC0–last” value [7, 13] was 0.835 (62.7) [n = 8] h ng/mL/mg and the Circulating metabolite identified [8] was “thiocyanate”.
